Measured values taken from PubChem BioAssay AID540320 (Southern Research Specialized Biocontainment Screening …, 2011).
Activity calls are given as the source filed them.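 Rule for the calls: active = progeny virus titer drops over tenfold versus the untreated infected control, meaning log virus titer change below -1; inactive = the rest.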

test system: HEp-2 cells, RSV plaque reduction, virus titer; assay: antiviral reduction of RSV infectious yield – plaque reduction, HEp-2 cells, set 3, orthogonal assay for RSV antiviral project (AID 540320); settings: at 10 µM; hits give low values
Procedure, shortened: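 System: HEp-2 cells infected with RSV Long strain / Reagent: RSV Long, MOI 0.1 / Doses: single dose, 0.5% DMSO / Schedule: 2 h infection, 48 h compound exposure at 37 °C / Measured by: plaque assay on fresh HEp-2, PFA fixation, neutral red staining / Read-out basis: supernatant virus titer / Controls: Ribavirin 35 µM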

SMILES	log virus titer change
COCCCNC(=O)c1ccc(Cn2c(=O)c3ccccc3n(Cc3ccc(OC)cc3)c2=O)cc1	-2.72
Cc1cc(NC(=O)[C@@H]2CCCN2S(=O)(=O)c2cccc3cccnc23)n(C(C)(C)C)n1	-0.71 (inactive)
Cc1ccc(Cn2c(=O)n(Cc3ccc(C(=O)Nc4ccncc4)cc3)c(=O)c3ccccc32)cc1	-3.25
Cc1ccc(F)cc1NC(=O)[C@@H]1CCCN1S(=O)(=O)c1cccc2cccnc12	-0.33 (inactive)
COCCCNC(=O)c1ccc(Cn2c(=O)c3ccccc3n(Cc3ccc(Br)cc3)c2=O)cc1	-4.51
Cc1ccc(Cn2c(=O)n(Cc3ccc(C(=O)NC(C)(C)C)cc3)c(=O)c3ccccc32)cc1	-5.38
COCCCNC(=O)c1ccc(Cn2c(=O)c3ccccc3n(Cc3ccc(Cl)cc3)c2=O)cc1	-3.12
COCCCNC(=O)c1ccc(Cn2c(=O)c3ccccc3n(Cc3ccc(C(F)(F)F)cc3)c2=O)cc1	-2.66
COCCCNC(=O)c1ccc(Cn2c(=O)c3ccccc3n(Cc3ccc4nonc4c3)c2=O)cc1	-2.05
Cc1ccc(Cn2c(=O)n(Cc3ccc(C(=O)Nc4nccs4)cc3)c(=O)c3ccccc32)cc1	-0.01 (inactive)
Cc1cccc(NC(=O)[C@@H]2CCCN2S(=O)(=O)c2cccc3cccnc23)c1C	-0.39 (inactive)
Cc1ccc(Cn2c(=O)n(Cc3ccc(C(=O)Nc4cc(C)nc5ccccc45)cc3)c(=O)c3ccccc32)cc1	-0.61 (inactive)
COCCCNC(=O)c1ccc(Cn2c(=O)c3ccccc3n(Cc3ccc(C)c(C(F)(F)F)c3)c2=O)cc1	-2.37
COCCCNC(=O)c1ccc(Cn2c(=O)c3ccc(Br)cc3n(Cc3ccc(C)cc3)c2=O)cc1	-0.31 (inactive)
COCCCNC(=O)c1ccc(Cn2c(=O)c3ccccc3n(Cc3ccc([N+](=O)[O-])cc3)c2=O)cc1	-4.94
